Assay results from ChEMBL document CHEMBL1141152, “Efficient transfection of DNA by liposomes formulated with cationic gemini amphiphiles” (2005).

Legend:
Type in all cases: functional, Rattus norvegicus
[1] = Percentage survived cells of LA7 cell line done for 6 hr with compound (42.5 uM) in trypan blue exclusion dye test
Outline: (§1)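 LA7 rat mammary adenocarcinoma cells grown in DMEM with 10% FCS, penicillin/streptomycin, insulin and hydrocortisone (50 ng/mL each). Exposed 6 h to DMPC/cationic amphiphile liposomes (1/1; doubled amphiphile for single-headgroup surfactant), concentrations 425 μM to 8.5 μM; medium then replaced. Viability by Trypan blue exclusion 24 h later, counting unstained cells. Duplicates, at least five times; typical experiment shown.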

[2] = Percentage survived cells of LA7 cell line done for 6 hr with compound (21.3 uM) in trypan blue exclusion dye test; outline: as §1
[3] = Percentage survived cells of LA7 cell line done for 6 hr with compound (85 uM) in trypan blue exclusion dye test; outline: as §1
[4] = Percentage survived cells of LA7 cell line done for 6 hr with compound (8.5 uM) in trypan blue exclusion dye test; outline: as §1
[5] = Percentage survived cells of LA7 cell line done for 6 hr with compound (213 uM) in trypan blue exclusion dye test; outline: as §1

SMILES	Survival [1]	Survival [2]	Survival [3]	Survival [4]	Survival [5]
CCCCCCCCCCCCCCCC[N+](C)(C)CCOC.[Br-]	100%	100%	80%	100%	50%
CCCCCCCCCCCCCCCC[N+](C)(C)CCCC[N+](C)(C)CCCCCCCCCCCCCCCC.[Br-].[Br-] [CATIONIC AMPHIPHILE]	100%	100%	80%	100%	50%
CCCCCCCCCCCCCCCC[N+](C)(C)C[C@@H](OC)[C@@H](C[N+](C)(C)CCCCCCCCCCCCCCCC)OC.[Br-].[Br-] [CATIONIC AMPHIPHILE]	–	–	–	100%	–
CCCCCCCCCCCCCCCC[N+](C)(C)C[C@H](OC)[C@@H](C[N+](C)(C)CCCCCCCCCCCCCCCC)OC.[Br-].[Br-] [CATIONIC AMPHIPHILE]	30%	80%	–	100%	–
CCCCCCCCCCCCCCCC[N+](C)(C)C[C@H](OC)[C@H](C[N+](C)(C)CCCCCCCCCCCCCCCC)OC.[Br-].[Br-] [CATIONIC AMPHIPHILE]	10%	90%	–	100%	–
